Source: PubChem (several laboratories)
Sampled rows, rich in hits. Any-hit rate of the full collection: about 9.6%.
b-catenin transl = alters nuclear translocation of beta-catenin in HeLa cells | immunofluorescence imaging | nuclear translocation activity, % at 5 µM | hit rate 0.3% among 190,000 | AID 1665;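 active = nuclear translocation activity above 50% at 5 µM, with a well cell count of 50 or more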;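 also: per-cell ratio of nuclear to cytoplasmic median beta-catenin stain intensity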
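Read-out: Nuclear/cytoplasmic beta-catenin signal ratio, % activation | Assay system: Human HeLa cell line | Times: 24 h compound exposure at 37°C, 5% CO2 | Signal: Fluorescence imaging of beta-catenin antibody stain plus DAPI | Dosing: 5 µM primary, 0.02–20 µM confirmation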
APP transl inh = APP translation inhibition; SH-SY5Y APP 5'UTR-luciferase reporter, luminescence; inhibition, % at 2 µM; hit rate 0.82% among 190,000; AID 1285;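 active = inhibition above a set limit, derived from the sample mean plus 3 SD, cut at about 45% in these data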
Ba/F3 V617F tox = reduce viability of Ba/F3 cells dependent on JAK2V617F; inhibition, % at 5.6 µM; hit rate 1.1% among 220,000; Ba/F3 EpoR-JAK2V617F viability, ATP luminescence;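 active = inhibition above the campaign mean plus 3 SD over all tested compounds, cut at about 24% in these data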;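 also: cytokine-independent growth of Ba/F3 cells driven by EpoR plus mutant JAK2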
Lmaj promast = reduces viability of Leishmania major promastigotes; resazurin fluorescence viability; inhibition, % at 10 µM; hit rate 9% among 200,000; in the data active = inhibition above about 50%;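 also: promastigotes grown with compound for 44 hours at 28 °C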
MT stabilizer = microtubule stabilization, imaging screen; HeLa tubulin immunostaining HCS, 24 h; share of cells brighter than vehicle mean+2SD; % tubulin-high responders, % at 10 µM; hit rate 0.83% among 200,000;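 active = plate Z-score above 3 for both tubulin-high and condensed-nucleus cell shares, with cell loss under 80%, at 10 µM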;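 also: anti alpha tubulin signal scored within the nucleus-defined area of each cell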
BaF3 tox = reduces parental Ba/F3 cell viability, JAK2V617F counter-screen | hit rate 1.1% among 220,000 | inhibition, % at 5.6 µM | CellTiter-Glo ATP luminescence | AID 1486;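 active = inhibition above a per-campaign cutoff, the mean inhibition of all tested compounds plus 3 SD, cut at about 27% in these data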
Large screens that a line does not name were inactive.

COc1ccc(C(=O)N2CCOCC2)cc1S(=O)(=O)N1CCCc2ccccc21	none
FC(F)(F)c1ccc(N2CCN(Cc3ccc4c(c3)OCO4)CC2)nc1	none
NC1CCN(c2c(F)cc3c(=O)c(C(=O)O)cn(C4CC4)c3c2Cl)C1 (stereo not drawn)	none (no result: APP transl inh, Lmaj promast, MT stabilizer)
COc1cc(OC)cc(C(=O)N[C@H](C(=O)Nc2nc3ccc(S(C)(=O)=O)cc3s2)C(C)C)c1	none
O=C(COC(=O)CCCN1C(=O)c2cccc3cccc(c23)C1=O)Nc1cccc(Br)c1	MT stabilizer 13.1 (no result: b-catenin transl)
CC(C)(C)C(=O)N1CCc2cc(-c3csc(N)n3)ccc21	Lmaj promast 59
CCN(CC)CCCOc1ccc(C)cc1Br	Lmaj promast 93.7 (no result: b-catenin transl, APP transl inh)
CCc1ccc2nc(N3C(=O)c4oc5ccccc5c(=O)c4C3c3ccc(OC)c(OC)c3)sc2c1 (stereo not drawn)	none
O=C(Nc1ccc2c(c1)OCO2)c1cnn2c(C(F)(F)F)cc(-c3ccco3)nc12	none
COc1ccc(-n2c(C)cc(C(=O)CCl)c2C)cc1	Lmaj promast 100.6
O=C(NCCN1CCOCC1)NC1(C(F)(F)F)Oc2ccccc2O1	none
Cc1cc(Br)ccc1OCCN1CC(C)OC(C)C1 (stereo not drawn)	none
O=c1cc(N2CCN(c3ccc(F)cc3)CC2)[nH]c(=O)n1C1CCCCC1	MT stabilizer 27
C=CCn1c(NC(C)c2cc(Cl)ccc2O)nc2ccccc21 (stereo not drawn)	Lmaj promast 96
CC(O)CN(C)CC/C=C1/c2ccccc2CSc2ccccc21 (stereo not drawn)	Lmaj promast 97.8
OC(CSc1c(Cl)cccc1Cl)CN1CCN(c2ccccc2F)CC1 (stereo not drawn)	none
CCOC(=O)C1=C(N)Oc2cc(C)n(CCc3ccc(OC)c(OC)c3)c(=O)c2C1c1cccnc1 (stereo not drawn)	Lmaj promast 94
Cn1c(=O)c2c(nc(NCCCN3CCOCC3)n2Cc2cccc(Cl)c2)n(C)c1=O	Lmaj promast 98
Cn1c(NCCCN2CCOCC2)nc2c1c(=O)n(Cc1ccc(Cl)c(Cl)c1)c(=O)n2C	Lmaj promast 98.8
COc1ccc(C2(CNC(=O)c3ccc(OC)c([N+](=O)[O-])c3)CCCCC2)cc1OC	Lmaj promast 87
Cc1oc2c(c1C(=O)N1CCC(C)CC1)C(=O)c1ccccc1C2=O	Lmaj promast 100
Cc1ccc([N+](=O)[O-])cc1NC(=O)CN(C(=O)c1ccccc1Cl)C1CCCCC1	none
COc1ccc(C(CNC(=O)c2ccccc2SC)N(C)C)cc1 (stereo not drawn)	none
CC(O)CCc1ccc(O)cc1 (stereo not drawn)	none
CCCCC(CC)C1OCC(CN2CCCC2)O1 (stereo not drawn)	Lmaj promast 84
COc1ccccc1-c1nnc2sc(-c3cnccn3)nn12	none
C#CCNC(=O)C1=C[C@@H](c2ccc(C(F)(F)F)cc2)[C@H](CCCO)[C@@H](OCC)O1	none
CC(C)CSc1nnc2c(n1)[nH]c1ccccc12	none (no result: b-catenin transl)
Brc1ccc2c(c1)C(C1=NCCN1)c1ccccc1CS2 (stereo not drawn)	b-catenin transl 51, APP transl inh 94, Ba/F3 V617F tox 74, BaF3 tox 66
C=CCNc1ncnc2c1[nH]c1ccc(C)cc12	Lmaj promast 83
CC1CN(c2ccc([N+](=O)[O-])nc2)CC(C)O1 (stereo not drawn)	none
COc1ccc2c(c1)c(=O)c(C(=O)c1ccccc1)cn2Cc1ccc(C)cc1	Lmaj promast 52, MT stabilizer 22
O=C1CCCC/C1=C\Nc1ccc(C(=O)O)c(O)c1	none (no result: APP transl inh, Lmaj promast, MT stabilizer)
COc1cc(C(=O)Nc2ccc(Cl)c(C(F)(F)F)c2)cc(OC)c1OC	Lmaj promast 79.9
O=C(N/N=C/c1ccc(N2CCOCC2)cc1)c1cccs1	none
CCCCOc1ccc(C(=O)N/C(=C\c2ccc(OC)cc2)C(=O)OCc2ccco2)cc1	Lmaj promast 96.4
Cc1ccc(-n2c(N)c(Br)c(=O)[nH]c2=O)cc1C	none
CCC(NC(=O)c1ccccc1NC(=O)c1ccco1)C(=O)NC1CCCCC1 (stereo not drawn)	none
CCN(CC)CCNc1nc2c(c(=O)[nH]c(=O)n2C)n1CC(O)COc1ccc(Cl)cc1Cl (stereo not drawn)	Lmaj promast 92
Cc1[nH]c2ccccc2c1CCN(Cc1cccnc1)C(=S)Nc1ccc(F)cc1	Lmaj promast 100
O=C(c1ccco1)N1CCN(Cc2nc3cc(Cl)ccc3c(=O)[nH]2)CC1	none
N#CCC(=O)Nc1ccc(C(=O)NCC(c2ccco2)N2CCCCC2)cc1 (stereo not drawn)	none
COc1ccc2[nH]c3c(NCc4ccco4)ncnc3c2c1	Lmaj promast 51, MT stabilizer 27
O=C(Nc1cccc(S(=O)(=O)N2CCCCCC2)c1)c1ccc2c(c1)OCO2	none
